Experimental findings from ChEMBL document CHEMBL4371053, “A novel tetrazole analogue of resveratrol is a potent anticancer agent” (Bioorg Med Chem Lett, 2019) are described below.

Activity calls are given as the source filed them. No cut-off for these calls is given here.

One test deals with NCI-H460. The test is described as follows: Growth inhibition of human NCI-H460 cells at 10 uM after 48 hrs by sulforhodamine B assay relative to control. The format is functional. To be noted: NCI-H460, 48 h, values are per cent of control. The method in brief: (§1)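 NCI-60 single-dose screen. Cells exposed to 10⁻⁵ M or to vehicle for 48 h. Growth measured by sulforhodamine B optical density before and after exposure. Reported as percent growth relative to vehicle control and to time-zero cell number; negative values indicate cell kill.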

The next test has as its system NCI-H522. The test can be described thus: Growth inhibition of human NCI-H522 cells at 10 uM after 48 hrs by sulforhodamine B assay relative to control. The test is classed as functional. The note with it: NCI-H522, 48 h, values are per cent of control. The method in brief: as §1
(Sulforhodamine B stains cellular protein and so reports cell mass.)

The next test has as its system KM12. The test is described as follows: Growth inhibition of human KM12 cells at 10 uM after 48 hrs by sulforhodamine B assay relative to control. The format is functional. The note with it: KM12, 48 h, values are per cent of control. The method in brief:
as §1

The test system of a further test is SF-539. The test is described as follows: Growth inhibition of human SF539 cells at 10 uM after 48 hrs by sulforhodamine B assay relative to control. The test is classed as functional. The note with it: SF-539, 48 h, values are per cent of control. The method in brief: as §1
The next test has as its system MDA-MB-435. The test can be described thus: Growth inhibition of human MDA-MB-435 cells at 10 uM after 48 hrs by sulforhodamine B assay relative to control. The format is functional. To be noted: MDA-MB-435, 48 h, values are per cent of control. The method in brief: as §1
For a further test, the system named is SK-MEL-5. The test is described as follows: Growth inhibition of human SK-MEL-5 cells at 10 uM after 48 hrs by sulforhodamine B assay relative to control. The test is classed as functional. To be noted: SK-MEL-5, 48 h, values are per cent of control. The method in brief: as §1
The test system of a further test is OVCAR-3. The test can be described thus: Growth inhibition of human OVCAR3 cells at 10 uM after 48 hrs by sulforhodamine B assay relative to control. The format is functional. To be noted: OVCAR-3, 48 h, values are per cent of control. The method in brief:
as §1

Another test concerns A498. The test is described as follows: Growth inhibition of human A498 cells at 10 uM after 48 hrs by sulforhodamine B assay relative to control. To be noted: A498, 48 h, values are per cent of control. The format is functional. The method in brief:
as §1

In the next test the test system is DU-145. The test is described as follows: Growth inhibition of human DU145 cells at 10 uM after 48 hrs by sulforhodamine B assay relative to control. The format is functional. To be noted: DU-145, 48 h, values are per cent of control. The method in brief:
as §1

Another test deals with Tubulin (Homo sapiens) (UniProt P68371+Q9H4B7+P0DPH7+P68366+Q13509+Q71U36+P04350+Q3ZCM7+P07437+P68363+Q9BQE3+Q6PEY2+Q13885+Q9BVA1+Q9BUF5). The test is described as follows: Inhibition of tubulin (unknown origin) polymerization at 2 uM by immunoblot analysis. The test is classed as protein-complex assay. The method in brief: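 Cell-based assay. Cells were treated with compound at 1.0 and 2.0 μM. Polymerized tubulin (pellet) was separated from unpolymerized tubulin (supernatant), and both fractions were immunoblotted with anti-tubulin antibody.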
For orientation: In western blotting, separated proteins are transferred to a membrane and probed.

With `COc1ccc(/C=C(/c2ccc([N+](=O)[O-])cc2)c2nnn[nH]2)c2ccccc12`, the growth, % of control at 10 µM stood at 103% in the test on NCI-H460; 89.4% in the test with NCI-H522; 111% with KM12; 104% in the test on SF-539; 105% in the test on MDA-MB-435; 97.1% with SK-MEL-5. In addition, the growth, % of control at 10 µM in the test on OVCAR-3 turned out to be 112%; in the test with A498, 112%; in the test on DU-145, 113%. For the same compound, the inhibition entry on Tubulin (Homo sapiens) is “Active”.

Turning to `COc1ccc(/C(=C/c2cc(OC)c(OC)c(OC)c2)c2nnn[nH]2)cc1OC`, the growth, % of control at 10 µM with NCI-H460 came to 106%; in the test with NCI-H522, 90.2%; in the test on KM12 it was 99.8%; in the test on SF-539, 96.2%; with MDA-MB-435 it was 102%; in the test with SK-MEL-5 it was 96.4%. Further, the figures for the growth, % of control at 10 µM in the test with OVCAR-3, with A498 and in the test with DU-145 were 118%, 89.5% and 106%, respectively.

Turning to `COc1ccc(/C=C(/c2cc(OC)c(OC)c(OC)c2)c2nnn[nH]2)cc1`, the growth, % of control at 10 µM stood at 110% with NCI-H460; 90.3% in the test on NCI-H522; 102% in the test with KM12; 100% in the test with MDA-MB-435; 94.1% in the test on SK-MEL-5; 113% with OVCAR-3. Besides, the values for the growth, % of control at 10 µM in the test with A498 and in the test on DU-145 were 102% and 108%, respectively. The inhibition entry on Tubulin (Homo sapiens) was “Active”.
